We go through seven compounds from ChEMBL document CHEMBL4706643 (J Med Chem, 2021).

SMILES strings stand for the structures. pIC50: −log10 of the molar value.

The test system of data set [1] is Hepatitis B virus. Kind of data set: Antiviral activity against HBV infected in human HepG2-NTCP cells assessed as reduction in HBeAg secretion cells inoculated with virus for 4 hrs at room temperature and 37 degree C for 24 hrs followed inoculum changed with PMM medium for every 2 days until day 5 post infection by ELISA. Format: functional, organism-based. A general note: ELISA stands for enzyme-linked immunosorbent assay.

Data set [2] can be described thus: Intrinsic clearance in mouse liver microsomes at 1 uM preincubated for 5 mins followed by NADPH addition and measured upto 60 mins by LC-MS analysis. Format: ADME, Microsome. Particulars: read-out: CLH; call rule not given here. In short, it runs like this:
(§1)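 Human or mouse liver microsomes, final 1 mg/mL in 0.05 M phosphate buffer pH 7.4; compound final 1 μM, preincubated 37 °C 5 min, started with 1 mM NADPH; sampled at 0, 5, 15, 30, 60 min, methanol quench, −20 °C 1 h, centrifuged, supernatant by LC–MS.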

Data set [3] is described as follows: Intrinsic clearance in human liver microsomes at 1 uM preincubated for 5 mins followed by NADPH addition and measured upto 60 mins by LC-MS analysis. Format: ADME, Microsome. Particulars: read-out: CLH. In short, it runs like this:
as §1
For orientation: Liver microsomes are vesicles of endoplasmic reticulum, rich in cytochrome P450 enzymes.

Data set [4] in a line: Intrinsic clearance in rat liver microsomes at 1 uM preincubated for 5 mins followed by NADPH addition and measured upto 60 mins by LC-MS analysis. The class given is ADME, Microsome. The settings on record: time 65 min, read-out: CLH.
Data set [5] concerns the target T1, Hepatic sodium/bile acid cotransporter (Homo sapiens, UniProt Q14973).
T1 sequence (Q14973 whole entry): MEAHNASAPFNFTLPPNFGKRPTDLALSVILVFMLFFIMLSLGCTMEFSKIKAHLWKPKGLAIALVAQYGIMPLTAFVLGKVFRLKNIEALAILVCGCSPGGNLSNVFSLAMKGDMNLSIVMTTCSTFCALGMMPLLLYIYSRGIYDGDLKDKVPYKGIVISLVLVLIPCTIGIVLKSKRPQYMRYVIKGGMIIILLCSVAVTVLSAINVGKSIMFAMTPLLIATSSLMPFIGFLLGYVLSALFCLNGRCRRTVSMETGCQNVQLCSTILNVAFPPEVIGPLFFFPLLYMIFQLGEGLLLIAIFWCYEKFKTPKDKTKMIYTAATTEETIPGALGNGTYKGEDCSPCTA
Briefly: Inhibition of human NTCP expressed in human HepG2 cells assessed as decrease in NTCP surface expression at 2 uM incubated for 2 hrs by DAPI staining based analysis. Format: cell-based. Particulars: hepg2, 2 h. In short, it runs like this:
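HepG2-NTCP cells treated 2 h with DMSO, compound or TLCA at 2 μM, then immunostained for NTCP to assess cell-surface distribution.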

Broadly, the pIC50 is the IC50 on a negative log10 scale, so that one unit is a factor of ten. As to `CCCCc1ccc(S[C@H]2C[C@@H](C)[C@H]([C@H]3C(=O)N[C@@H](CC)C(=O)N(C)CC(=O)N(C)[C@@H](CC(C)C)C(=O)N[C@@H](C(C)C)C(=O)N(C)[C@@H](CC(C)C)C(=O)N[C@@H](C)C(=O)N[C@H](C)C(=O)N(C)[C@@H](CC(C)C)C(=O)N(C)[C@@H](CC(C)C)C(=O)N(C)[C@@H](C(C)C)C(=O)N3C)O2)cc1`, the pIC50 in data set [1] is 6.58. Further, the microsomal CLint at 1 µM in data set [2] amounted to 2.5 µL/min/mg; in data set [3], 6.1 µL/min/mg; in data set [4], 4 µL/min/mg.

As for `C[C@H](CCC(=O)NCCS(=O)(=O)O)[C@H]1CC[C@H]2[C@@H]3CC[C@@H]4C[C@H](O)CC[C@]4(C)[C@H]3CC[C@]12C` [TAUROLITHOCHOLIC ACID], in data set [5], the “inhibition (INH)” value is “Active”.

Consider `CCOc1cccc(S[C@H]2C[C@@H](C)[C@H]([C@H]3C(=O)N[C@@H](CC)C(=O)N(C)CC(=O)N(C)[C@@H](CC(C)C)C(=O)N[C@@H](C(C)C)C(=O)N(C)[C@@H](CC(C)C)C(=O)N[C@@H](C)C(=O)N[C@H](C)C(=O)N(C)[C@@H](CC(C)C)C(=O)N(C)[C@@H](CC(C)C)C(=O)N(C)[C@@H](C(C)C)C(=O)N3C)O2)c1`, for which, in data set [1], the pIC50 was 6.74. Besides, the microsomal CLint at 1 µM in data set [2] turned out to be 4 µL/min/mg; in data set [3], 18.5 µL/min/mg; in data set [4] it was 2.3 µL/min/mg.

As to `CC[C@@H]1NC(=O)[C@H]([C@@H]2O[C@@H](Sc3cccc(NCc4ccccc4)c3)C[C@H]2C)N(C)C(=O)[C@H](C(C)C)N(C)C(=O)[C@H](CC(C)C)N(C)C(=O)[C@H](CC(C)C)N(C)C(=O)[C@@H](C)NC(=O)[C@H](C)NC(=O)[C@H](CC(C)C)N(C)C(=O)[C@H](C(C)C)NC(=O)[C@H](CC(C)C)N(C)C(=O)CN(C)C1=O`, the negative-log IC50 (pIC50) in data set [1] was 6.77. Moreover, the microsomal CLint at 1 µM in data set [2] came to 2.1 µL/min/mg; in data set [3], 6.1 µL/min/mg; in data set [4] it was 1.4 µL/min/mg.

For `CC[C@@H]1NC(=O)[C@H]([C@@H]2O[C@@H](Sc3cccc(OCc4ccc(F)cc4)c3)C[C@H]2C)N(C)C(=O)[C@H](C(C)C)N(C)C(=O)[C@H](CC(C)C)N(C)C(=O)[C@H](CC(C)C)N(C)C(=O)[C@@H](C)NC(=O)[C@H](C)NC(=O)[C@H](CC(C)C)N(C)C(=O)[C@H](C(C)C)NC(=O)[C@H](CC(C)C)N(C)C(=O)CN(C)C1=O`, the pIC50 in data set [1] was 6.69. Further, the microsomal CLint at 1 µM in data set [2] was 0.3 µL/min/mg; in data set [3], 7.7 µL/min/mg; in data set [4], 2 µL/min/mg.

As to `CC[C@@H]1NC(=O)[C@H]([C@@H]2O[C@@H](Sc3cc(OC)cc(OC)c3)C[C@H]2C)N(C)C(=O)[C@H](C(C)C)N(C)C(=O)[C@H](CC(C)C)N(C)C(=O)[C@H](CC(C)C)N(C)C(=O)[C@@H](C)NC(=O)[C@H](C)NC(=O)[C@H](CC(C)C)N(C)C(=O)[C@H](C(C)C)NC(=O)[C@H](CC(C)C)N(C)C(=O)CN(C)C1=O`, in data set [1], the pIC50 is 6.93. For the same compound, the values for the microsomal CLint at 1 µM in data set [2], in data set [3] and in data set [4] were 5.5 µL/min/mg, 10.2 µL/min/mg and 0.7 µL/min/mg, respectively.

For the compound `CC[C@@H]1NC(=O)[C@H]([C@@H]2O[C@@H](Sc3ccc(Cl)c(OC)c3)C[C@H]2C)N(C)C(=O)[C@H](C(C)C)N(C)C(=O)[C@H](CC(C)C)N(C)C(=O)[C@H](CC(C)C)N(C)C(=O)[C@@H](C)NC(=O)[C@H](C)NC(=O)[C@H](CC(C)C)N(C)C(=O)[C@H](C(C)C)NC(=O)[C@H](CC(C)C)N(C)C(=O)CN(C)C1=O`, the negative-log IC50 (pIC50) in data set [1] was 7.00. Moreover, the microsomal CLint at 1 µM in data set [2] was determined as 3.3 µL/min/mg; in data set [3], 14.8 µL/min/mg; in data set [4], 2 µL/min/mg.
